Test results from ChEMBL document CHEMBL4414551, “Design, Synthesis, and Biological Evaluation of Substituted 4,6-Dihydrospiro[[1,2,3]triazolo[4,5-b]pyridine-7,3'-indoline]-2',5(3H)-dione Analogues as Potent NS4B Inhibitors for the Treatment of Dengue Virus Infection” (J Med Chem, 2019).

How the values were obtained:
[1] = Cytotoxicity in human HuH7 replicon cells infected with Dengue virus 2 NGC assessed as reduction in cell viability incubated for 48 hrs by Cell-titer-Glo reagent based assay; set-up: species or system Huh-7
How it was run: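 Huh7 cells or Huh7 replicon cells plated, then held at 37 °C with 5% CO₂ overnight. Exposed to 2-fold serial compound dilutions for 48 h, in duplicate. Viability read with CellTiter-Glo and normalized to 0.45% DMSO wells set at 100%. CC50 from four-parameter logistic fit.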

dengue virus type 4 = assay: Antiviral activity against Dengue virus 4 D4MY01-22713 infected in human HuH7 replicon cells expressing Renilla luciferase and neomycin-resistance genes assessed as reduction in viral replication incubated for 48 hrs by luciferase reporter replicon-based assay; assay type: functional, organism-based; settings: D4MY01-22713, Huh-7, 48 h
How it was run: (§1)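 Huh7 cells stably carrying a Renilla luciferase/neomycin-resistance replicon (DENV-1 WestPac, DENV-2 NGC, DENV-3 D3MY05-34640 or DENV-4 D4MY01-22713). Cells seeded at 10k per well and incubated overnight at 37 °C, 5% CO2. Then exposed to 2-fold serial compound dilutions for 48 h, in duplicate. Luciferase read with a live-cell substrate. EC50 from four-parameter logistic fit.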

dengue virus type 3 = assay: Antiviral activity against Dengue virus 3 D3MY05-34640 infected in human HuH7 replicon cells expressing Renilla luciferase and neomycin-resistance genes assessed as reduction in viral replication incubated for 48 hrs by luciferase reporter replicon-based assay; assay type: functional, organism-based; settings: D3MY05-34640, Huh-7, 48 h; how it was run: as §1
dengue virus type 2 = assay: Antiviral activity against Dengue virus 2 NGC infected in human HuH7 replicon cells expressing Renilla luciferase and neomycin-resistance genes assessed as reduction in viral replication incubated for 48 hrs by luciferase reporter replicon-based assay; assay type: functional, organism-based; settings: Huh-7, 48 h; how it was run: as §1
dengue virus type 1 = assay: Antiviral activity against Dengue virus 1 WestPac infected in human HuH7 replicon cells expressing Renilla luciferase and neomycin-resistance genes assessed as reduction in viral replication incubated for 48 hrs by luciferase reporter replicon-based assay; assay type: functional, organism-based; settings: Huh-7, 48 h; how it was run: as §1

SMILES	CC50 at 48 h [1]	EC50 (dengue virus type 4)	EC50 (dengue virus type 3)	EC50 (dengue virus type 2)	EC50 (dengue virus type 1)
COc1cccc(CN2C(=O)[C@]3(CC(=O)Nc4c3nnn4[C@@H](C)c3ccc(Cl)cc3)c3cc(Cl)ccc32)c1	> 10000 nM	6200 nM	87 nM	830 nM	2600 nM
C[C@@H](c1ccc(Cl)cc1)n1nnc2c1NC(=O)C[C@]21C(=O)N(Cc2ccc(F)cc2)c2ccc(Cl)cc21	> 10000 nM	10000 nM	48 nM	160 nM	5000 nM
C[C@@H](c1ccc(Cl)cc1)n1nnc2c1NC(=O)C[C@]21C(=O)N(CCO)c2ccc(Cl)cc21	> 10000 nM	> 5000 nM	10 nM	37 nM	> 5000 nM
C[C@@H](c1ccc(Cl)cc1)n1nnc2c1NC(=O)C[C@]21C(=O)N(CCN2CCN(C)CC2)c2ccc(Cl)cc21	> 10000 nM	> 5000 nM	30 nM	300 nM	> 5000 nM
C=CCN1C(=O)[C@]2(CC(=O)Nc3c2nnn3[C@@H](C)c2ccc(Cl)cc2)c2cc(Cl)ccc21	> 10000 nM	> 5000 nM	5 nM	38 nM	2100 nM
CC(C)N1C(=O)[C@]2(CC(=O)Nc3c2nnn3[C@@H](C)c2ccc(Cl)cc2)c2cc(Cl)ccc21	> 10000 nM	> 5000 nM	9 nM	23 nM	5700 nM
C[C@@H](c1ccc(Cl)cc1)n1nnc2c1NC(=O)C[C@]21C(=O)N(CC2CC2)c2ccc(Cl)cc21	> 10000 nM	> 5000 nM	17 nM	110 nM	3100 nM
C[C@@H](c1ccc(Cl)cc1)n1nnc2c1NC(=O)C[C@]21C(=O)N(C)c2ccc(Cl)cc21	> 10000 nM	> 5000 nM	4 nM	19 nM	> 5000 nM
COCCCN1C(=O)C[C@]2(C(=O)Nc3ccc(Cl)cc32)c2nnn([C@@H](C)c3ccc(Cl)cc3)c21	> 10000 nM	> 10000 nM	910 nM	8700 nM	> 10000 nM
C[C@@H](c1ccc(Cl)cc1)n1nnc2c1NC(=O)C[C@]21C(=O)N(CCCN2CCOCC2)c2ccc(Cl)cc21	> 10000 nM	> 5000 nM	5 nM	76 nM	> 5000 nM
C[C@@H](c1ccc(Cl)cc1)n1nnc2c1NC(=O)C[C@]21C(=O)N(CCN2CCC2)c2ccc(Cl)cc21	> 10000 nM	> 5000 nM	7 nM	67 nM	> 5000 nM
COCOCCN1C(=O)[C@]2(CC(=O)Nc3c2nnn3[C@@H](C)c2ccc(Cl)cc2)c2cc(Cl)ccc21	> 10000 nM	> 5000 nM	19 nM	92 nM	> 5000 nM
C[C@@H](c1ccc(Cl)cc1)n1nnc2c1NC(=O)C[C@]21C(=O)Nc2ccc(Cl)cc21	> 10000 nM	> 5000 nM	10 nM	39 nM	> 5000 nM
COC(=O)CN1C(=O)[C@]2(CC(=O)Nc3c2nnn3[C@@H](C)c2ccc(Cl)cc2)c2cc(Cl)ccc21	> 10000 nM	> 5000 nM	11 nM	77 nM	> 5000 nM
CC#CCN1C(=O)[C@]2(CC(=O)Nc3c2nnn3[C@@H](C)c2ccc(Cl)cc2)c2cc(Cl)ccc21	> 10000 nM	> 5000 nM	20 nM	63 nM	> 5000 nM
CCN1C(=O)[C@]2(CC(=O)Nc3c2nnn3[C@@H](C)c2ccc(Cl)cc2)c2cc(Cl)ccc21	> 10000 nM	> 5000 nM	6 nM	24 nM	2500 nM

SMILES	CC50 at 48 h [1]	EC50 (dengue virus type 4)	EC50 (dengue virus type 3)	EC50 (dengue virus type 2)	EC50 (dengue virus type 1)
C#CCN1C(=O)[C@]2(CC(=O)Nc3c2nnn3[C@@H](C)c2ccc(Cl)cc2)c2cc(Cl)ccc21	> 10000 nM	> 5000 nM	3 nM	69 nM	> 5000 nM
C[C@@H](c1ccc(Cl)cc1)n1nnc2c1NC(=O)C[C@]21C(=O)N(CCCBr)c2ccc(Cl)cc21	> 10000 nM	3200 nM	76 nM	250 nM	2400 nM
CCCCCCN1C(=O)[C@]2(CC(=O)Nc3c2nnn3[C@@H](C)c2ccc(Cl)cc2)c2cc(Cl)ccc21	> 10000 nM	> 5000 nM	140 nM	810 nM	830 nM
CCOC(CN1C(=O)[C@]2(CC(=O)Nc3c2nnn3[C@@H](C)c2ccc(Cl)cc2)c2cc(Cl)ccc21)OCC	> 10000 nM	> 5000 nM	76 nM	290 nM	> 5000 nM
C[C@@H](c1ccc(Cl)cc1)n1nnc2c1NC(=O)C[C@]21C(=O)N(CCc2ccccc2)c2ccc(Cl)cc21	> 10000 nM	> 5000 nM	190 nM	600 nM	1100 nM
CCCN1C(=O)[C@]2(CC(=O)Nc3c2nnn3[C@@H](C)c2ccc(Cl)cc2)c2cc(Cl)ccc21	> 10000 nM	> 5000 nM	10 nM	71 nM	1900 nM
CC(C)N1C(=O)C[C@]2(C(=O)Nc3ccc(Cl)cc32)c2nnn([C@@H](C)c3ccc(Cl)cc3)c21	> 10000 nM	4400 nM	310 nM	860 nM	2100 nM
C[C@@H](c1ccc(Cl)cc1)n1nnc2c1NC(=O)C[C@]21C(=O)N(CCCN2CCCCC2)c2ccc(Cl)cc21	> 10000 nM	> 5000 nM	12 nM	130 nM	> 5000 nM
C[C@@H](c1ccc(Cl)cc1)n1nnc2c1NC(=O)C[C@]21C(=O)N(CCCCN(C)C)c2ccc(Cl)cc21	> 10000 nM	> 5000 nM	38 nM	190 nM	> 5000 nM
C[C@@H](c1ccc(Cl)cc1)n1nnc2c1NC(=O)C[C@]21C(=O)N(CCN2CCCC2)c2ccc(Cl)cc21	> 10000 nM	> 5000 nM	6 nM	38 nM	> 5000 nM
C[C@@H](c1ccc(Cl)cc1)n1nnc2c1NC(=O)C[C@]21C(=O)N(Cc2cccc(F)c2)c2ccc(Cl)cc21	> 10000 nM	> 5000 nM	51 nM	290 nM	10000 nM
C[C@@H](c1ccc(Cl)cc1)n1nnc2c1NC(=O)C[C@]21C(=O)N(CCCN(C)C)c2ccc(Cl)cc21	> 10000 nM	> 5000 nM	1 nM	25 nM	> 5000 nM
C[C@@H](c1ccc(Cl)cc1)n1nnc2c1NC(=O)C[C@]21C(=O)N(CCN(C)CCS(C)(=O)=O)c2ccc(Cl)cc21	> 10000 nM	> 5000 nM	18 nM	77 nM	> 5000 nM
C[C@@H](c1ccc(Cl)cc1)n1nnc2c1NC(=O)C[C@]21C(=O)N(CCCCCCCCBr)c2ccc(Cl)cc21	> 10000 nM	–	–	> 5000 nM	–
C[C@@H](c1ccc(Cl)cc1)n1nnc2c1NC(=O)C[C@]21C(=O)N(CCCCCCBr)c2ccc(Cl)cc21	> 10000 nM	–	–	3000 nM	–
C[C@@H](c1ccc(Cl)cc1)n1nnc2c1NC(=O)C[C@]21C(=O)N(CC(=O)O)c2ccc(Cl)cc21	> 10000 nM	–	–	2400 nM	–
